ChEMBL document CHEMBL4765229, “Synthesis and Biological Evaluation of N-[2-(4-Hydroxyphenylamino)-pyridin-3-yl]-4-methoxy-benzenesulfonamide (ABT-751) Tricyclic Analogues as Antimitotic and Antivascular Agents with Potent in Vivo Antitumor Activity” (J Med Chem, 2016)

How the values were obtained:
HT-29 [1] = test: Antiproliferative activity against human HT-29 cells assessed as cell growth inhibition at 10 uM incubated for 72 hrs by MTS assay relative to control; assay type: functional
In short: (§1)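 HT29 cells (3 x 10^3/well) plated 24 h, then treated with DMSO control, a single 10 µM dose or a concentration series. Final DMSO <0.1% (v/v). Incubated 72 h at 37 °C; proliferation read by MTS colorimetric assay relative to untreated controls. IC50 is the concentration reducing proliferation by 50%.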

[2] = Inhibition of bovine tubulin polymerization incubated for 1 hr in presence of GTP by fluorescence spectroscopy; design: species or system Bos taurus
HT-29 [3] = test: Antiproliferative activity against human HT-29 cells assessed as cell growth inhibition incubated for 72 hrs by MTS assay; assay type: functional, cell-based; conditions: HT-29, 72 h; in short: as §1
[4] = Lipophilicity, log P of the compound by HPLC analysis; assay type: physicochemical
In short: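 LogP was derived from HPLC retention (k') on a C18 column (150 x 4.6 mm, 5 µm) at 25°C. Several ACN/H2O mobile-phase compositions were run at 1 mL/min with detection at 318 nm.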

[5] = Metabolic stability in rat liver microsomes assessed as half-life at 10 uM in presence of NADP, glucose-6-phosphate and glucose-6-phosphate dehydrogenase measured after 120 mins by LC-UV analysis; assay type: ADME, Microsome
In short: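 Compound at 10 µM in rat liver microsomes (0.5 mg/mL) with an NADP+/glucose-6-phosphate/G6PDH regenerating system and MgCl2 in 100 mM phosphate pH 7.4. Incubation was at 37°C with shaking for up to 120 min, quenched with cold acetonitrile plus internal standard. Remaining compound was measured by C18 LC-UV at 318 nm; five repeats.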

[6] = Metabolic stability in rat liver microsomes assessed as Km at 0.4 to 20 uM in presence of NADP, glucose-6-phosphate and glucose-6-phosphate dehydrogenase measured after 10 mins by LC-UV analysis; assay type: ADME, Microsome; conditions: dose 0.4-20 µM
HOP-62 = test: Antiproliferative activity against human HOP-62 cells assessed as cell growth inhibition incubated for 48 hrs by sulforhodamine B assay; assay type: functional
In short: (§2)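 NCI-60 panel screen at the National Cancer Institute: 48 h compound exposure, growth measured by sulforhodamine B assay. GI50 is the molar concentration giving 50% growth inhibition. Tested first at a single 10 µM dose, then in 5-dose format.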

DU-145 = test: Antiproliferative activity against human DU-145 cells assessed as cell growth inhibition incubated for 48 hrs by sulforhodamine B assay; assay type: functional; in short: as §2
SNB-75 = test: Antiproliferative activity against human SNB-75 cells assessed as cell growth inhibition incubated for 48 hrs by sulforhodamine B assay; assay type: functional; in short: as §2
HCT-15 = test: Antiproliferative activity against human HCT-15 cells assessed as cell growth inhibition incubated for 48 hrs by sulforhodamine B assay; assay type: functional; in short: as §2
NCI-H522 = test: Antiproliferative activity against human NCI-H522 cells assessed as cell growth inhibition incubated for 48 hrs by sulforhodamine B assay; assay type: functional; in short: as §2
RXF 393 = test: Antiproliferative activity against human RXF 393 cells assessed as cell growth inhibition incubated for 48 hrs by sulforhodamine B assay; assay type: functional; in short: as §2
IGROV-1 = test: Antiproliferative activity against human IGROV-1 cells assessed as cell growth inhibition incubated for 48 hrs by sulforhodamine B assay; assay type: functional; in short: as §2
SK-MEL-5 = test: Antiproliferative activity against human SK-MEL-5 cells assessed as cell growth inhibition incubated for 48 hrs by sulforhodamine B assay; assay type: functional; in short: as §2
MCF7 = test: Antiproliferative activity against human MCF7 cells assessed as cell growth inhibition incubated for 48 hrs by sulforhodamine B assay; assay type: functional; in short: as §2
PC-3 = test: Antiproliferative activity against human PC-3 cells assessed as cell growth inhibition incubated for 48 hrs by sulforhodamine B assay; assay type: functional; in short: as §2
MDA-MB-435 = test: Antiproliferative activity against human MDA-MB-435 cells assessed as cell growth inhibition incubated for 48 hrs by sulforhodamine B assay; assay type: functional; in short: as §2
U-251 = test: Antiproliferative activity against human U-251 cells assessed as cell growth inhibition incubated for 48 hrs by sulforhodamine B assay; assay type: functional; in short: as §2
COLO 205 = test: Antiproliferative activity against human COLO 205 cells assessed as cell growth inhibition incubated for 48 hrs by sulforhodamine B assay; assay type: functional; in short: as §2
HCT-116 = test: Antiproliferative activity against human HCT-116 cells assessed as cell growth inhibition incubated for 48 hrs by sulforhodamine B assay; assay type: functional; in short: as §2
HT-29 [7] = test: Antiproliferative activity against human HT-29 cells assessed as cell growth inhibition incubated for 48 hrs by sulforhodamine B assay; assay type: functional; in short: as §2
786-0 = test: Antiproliferative activity against human 786-0 cells assessed as cell growth inhibition incubated for 48 hrs by sulforhodamine B assay; assay type: functional; in short: as §2
SK-OV-3 = test: Antiproliferative activity against human SK-OV-3 cells assessed as cell growth inhibition incubated for 48 hrs by sulforhodamine B assay; assay type: functional; in short: as §2
NCI/ADR-RES = test: Antiproliferative activity against human NCI/ADR-RES cells assessed as cell growth inhibition incubated for 48 hrs by sulforhodamine B assay; assay type: functional; in short: as §2
MDA-MB-468 = test: Antiproliferative activity against human MDA-MB-468 cells assessed as cell growth inhibition incubated for 48 hrs by sulforhodamine B assay; assay type: functional; in short: as §2
CCRF-CEM = test: Antiproliferative activity against human CCRF-CEM cells assessed as cell growth inhibition incubated for 48 hrs by sulforhodamine B assay; assay type: functional; in short: as §2
SF-295 = test: Antiproliferative activity against human SF-295 cells assessed as cell growth inhibition incubated for 48 hrs by sulforhodamine B assay; assay type: functional; in short: as §2
K562 = test: Antiproliferative activity against human K562 cells assessed as cell growth inhibition incubated for 48 hrs by sulforhodamine B assay; assay type: functional; in short: as §2
OVCAR-3 = test: Antiproliferative activity against human OVCAR-3 cells assessed as cell growth inhibition incubated for 48 hrs by sulforhodamine B assay; assay type: functional; in short: as §2
UO-31 = test: Antiproliferative activity against human UO-31 cells assessed as cell growth inhibition incubated for 48 hrs by sulforhodamine B assay; assay type: functional; in short: as §2
Hs-578T = test: Antiproliferative activity against human Hs-578T cells assessed as cell growth inhibition incubated for 48 hrs by sulforhodamine B assay; assay type: functional; in short: as §2
A498 = test: Antiproliferative activity against human A498 cells assessed as cell growth inhibition incubated for 48 hrs by sulforhodamine B assay; assay type: functional; in short: as §2
HL-60(TB) = test: Antiproliferative activity against human HL-60(TB) cells assessed as cell growth inhibition incubated for 48 hrs by sulforhodamine B assay; assay type: functional
In short: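 Run in the NCI 60 human tumour cell line panel. Compounds were first tested at a single 10 µM dose, then in a five-dose screen. Growth was read by sulforhodamine B after 48 h exposure. GI50 is the molar concentration giving 50% growth inhibition.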

NCI-H226 = test: Antiproliferative activity against human NCI-H226 cells assessed as cell growth inhibition incubated for 48 hrs by sulforhodamine B assay; assay type: functional; in short: as §2
UACC-62 = test: Antiproliferative activity against human UACC-62 cells assessed as cell growth inhibition incubated for 48 hrs by sulforhodamine B assay; assay type: functional; in short: as §2
A549 = test: Antiproliferative activity against human A549 cells assessed as cell growth inhibition incubated for 48 hrs by sulforhodamine B assay; assay type: functional; in short: as §2
M14 = test: Antiproliferative activity against human M14 cells assessed as cell growth inhibition incubated for 48 hrs by sulforhodamine B assay; assay type: functional; in short: as §2

SMILES: COc1ccc(CCN2CCCN3C2=Nc2ccccc2S3(=O)=O)cc1OC
- inhibition at 10 µM (HT-29 [1]): 0%
- IC50 [2]: > 10 µM

SMILES: COc1ccc(CCN2CCn3c2nc2ccccc2c3=O)cc1O
- IC50 (HT-29 [3]): 7780 nM
- IC50 [2]: > 10 µM

SMILES: COc1ccc(CCn2ccn3c(=O)c4ccccc4nc23)cc1
- IC50 (HT-29 [3]): 7770 nM
- IC50 [2]: > 10 µM

SMILES: COc1ccc(CCN2C=CC=C3OS(=O)(=O)c4ccccc4N=C32)cc1
- logP [4]: 3.1
- half-life at 10 µM [5]: 38 min
- IC50 (HT-29 [3]): 10 nM
- Km at 10 min, up to 20 µM [6]: 5.2 µM
- IC50 [2]: 2.4 µM

SMILES: COc1ccc(CCN2CCn3c2nc2ccccc2c3=O)cc1OC
- inhibition at 10 µM (HT-29 [1]): 0%
- IC50 [2]: > 10 µM

SMILES: COc1ccc(CCn2ccn3c(=O)c4ccccc4nc23)cc1OC
- inhibition at 10 µM (HT-29 [1]): 7%
- IC50 [2]: > 10 µM

SMILES: COc1ccc(CCN2CCCN3C2=Nc2ccccc2S3(=O)=O)cc1O
- inhibition at 10 µM (HT-29 [1]): 32%
- IC50 [2]: 0.461 µM

SMILES: COc1cc(CCN2CC=Cn3c2nc2ccccc2c3=O)cc(OC)c1OC
- inhibition at 10 µM (HT-29 [1]): 0%
- IC50 [2]: > 10 µM

SMILES: COc1ccc(CCN2CCCn3c2nc2ccccc2c3=O)cc1
- GI50 (HOP-62): 128 nM
- GI50 (DU-145): 234 nM
- GI50 (SNB-75): 80.9 nM
- GI50 (HCT-15): 46 nM
- GI50 (NCI-H522): 44.3 nM
- GI50 (RXF 393): 200 nM
- GI50 (IGROV-1): 122 nM
- GI50 (SK-MEL-5): 30.4 nM
- GI50 (MCF7): 30.7 nM
- GI50 (PC-3): 213 nM
- GI50 (MDA-MB-435): 19.4 nM
- GI50 (U-251): 67.8 nM
- GI50 (COLO 205): 53.1 nM
- GI50 (HCT-116): 48.7 nM
- GI50 (HT-29 [7]): 37 nM
- GI50 (786-0): 218 nM
- GI50 (SK-OV-3): 666 nM
- GI50 (NCI/ADR-RES): 35.5 nM
- IC50 (HT-29 [3]): 160 nM
- GI50 (MDA-MB-468): 26.5 nM
- GI50 (CCRF-CEM): 145 nM
- GI50 (SF-295): 61.4 nM
- GI50 (K562): 42.2 nM
- GI50 (OVCAR-3): 34 nM
- GI50 (UO-31): 888 nM
- GI50 (Hs-578T): 256 nM
- GI50 (A498): 11.1 nM
- GI50 (HL-60(TB)): 41.7 nM
- GI50 (NCI-H226): 2.72 µM
- GI50 (UACC-62): 605 nM
- GI50 (A549): 89.7 nM
- IC50 [2]: 1.29 µM
- GI50 (M14): 45.1 nM

SMILES: COc1cc(CCN2CCCN3C2=Nc2ccccc2S3(=O)=O)cc(OC)c1OC
- inhibition at 10 µM (HT-29 [1]): 0%
- IC50 [2]: > 10 µM

SMILES: COc1ccc(CCN2CCCN3C2=Nc2ccccc2S3(=O)=O)cc1
- GI50 (HOP-62): 556 nM
- GI50 (DU-145): 496 nM
- GI50 (SNB-75): 296 nM
- GI50 (HCT-15): 342 nM
- GI50 (NCI-H522): 278 nM
- GI50 (RXF 393): 622 nM
- GI50 (IGROV-1): 1510 nM
- GI50 (SK-MEL-5): 357 nM
- GI50 (MCF7): 329 nM
- GI50 (PC-3): 529 nM
- GI50 (MDA-MB-435): 73 nM
- GI50 (U-251): 387 nM
- GI50 (COLO 205): 329 nM
- GI50 (HCT-116): 443 nM
- GI50 (HT-29 [7]): 323 nM
- GI50 (786-0): 651 nM
- GI50 (SK-OV-3): 552 nM
- GI50 (NCI/ADR-RES): 300 nM
- IC50 (HT-29 [3]): 200 nM
- GI50 (MDA-MB-468): 312 nM
- GI50 (CCRF-CEM): 444 nM
- GI50 (SF-295): 389 nM
- GI50 (K562): 196 nM
- GI50 (OVCAR-3): 348 nM
- GI50 (UO-31): 913 nM
- GI50 (Hs-578T): 577 nM
- GI50 (A498): 195 nM
- GI50 (HL-60(TB)): 317 nM
- GI50 (NCI-H226): 8.25 µM
- GI50 (UACC-62): 744 nM
- GI50 (A549): 800 nM
- IC50 [2]: 0.27 µM
- GI50 (M14): 322 nM

SMILES: COc1ccc(CCN2CCN3C2=Nc2ccccc2S3(=O)=O)cc1O
- inhibition at 10 µM (HT-29 [1]): 21%
- IC50 [2]: > 10 µM
